Results from ChEMBL document CHEMBL1127493, “Glycylcyclines. 1. A new generation of potent antibacterial agents through modification of 9-aminotetracyclines” (1994).
In brackets after ≈: the same amount, converted by molar mass.

Tests used:
Format in all cases: functional
Staphylococcus aureus [1] = assay: In vitro minimum inhibitory concentration against Staphylococcus aureus UBMS 90-3 (sensitive).
Method in brief: (§1)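 Agar dilution on Mueller–Hinton II agar; inoculum (1-5) × 10^5 CFU/mL; antibiotic concentrations 32–0.004 µg/mL; plates incubated 18 h at 35 °C in forced-air incubator. MIC taken as lowest concentration inhibiting growth of the test organism (tetracycline-sensitive and tetracycline-resistant strains).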

Escherichia coli [2] = assay: In vitro minimum inhibitory concentration against Escherichia coli UBMS 88-1 (tet B efflux).; method in brief: as §1
Escherichia coli [3] = assay: In vitro minimum inhibitory concentration against Escherichia coli PRP-1 (tet A efflux).; method in brief: as §1
Escherichia coli [4] = assay: In vitro minimum inhibitory concentration against Escherichia coli J3272 (tet C efflux).; method in brief: as §1
Staphylococcus aureus [5] = assay: In vitro minimum inhibitory concentration against Staphylococcus aureus UBMS 90-1 (tet M ribosomal protection).; method in brief: as §1
Staphylococcus aureus [6] = assay: In vitro minimum inhibitory concentration against Staphylococcus aureus UBMS 88-7 (tet K efflux).; method in brief: as §1
Staphylococcus aureus [7] = assay: In vitro minimum inhibitory concentration against Staphylococcus aureus smith (sensitive).; method in brief: as §1
Escherichia coli [8] = assay: In vitro minimum inhibitory concentration against Escherichia coli UBMS 90-5 (sensitive).; method in brief: as §1
Enterococcus faecalis = assay: In vitro minimum inhibitory concentration against Enterococcus faecalis ATCC 29212.; method in brief: as §1
Escherichia coli [9] = assay: In vitro minimum inhibitory concentration against Escherichia coli UBMS 90-4 (tet M ribosomal protection).; method in brief: as §1
Escherichia coli [10] = assay: In vitro minimum inhibitory concentration against Escherichia coli J3272 (tet D efflux).; method in brief: as §1

| SMILES | MIC (Staphylococcus aureus [1]) | MIC (Escherichia coli [2]) | MIC (Escherichia coli [3]) | MIC (Escherichia coli [4]) | MIC (Staphylococcus aureus [5]) | MIC (Staphylococcus aureus [6]) | MIC (Staphylococcus aureus [7]) | MIC (Escherichia coli [8]) | MIC (Enterococcus faecalis) | MIC (Escherichia coli [9]) | MIC (Escherichia coli [10]) |
| --- | --- | --- | --- | --- | --- | --- | --- | --- | --- | --- | --- |
| CC(=O)Nc1ccc2c(c1O)C(O)=C1C(=O)[C@]3(O)C(O)=C(C(N)=O)C(=O)[C@@H](N(C)C)C3CC1C2.O=S(=O)(O)O (some centres not stated) | 0.12 µg/mL | > 32 µg/mL | > 32 µg/mL | > 32 µg/mL | 2 µg/mL | 32 µg/mL | 0.12 µg/mL | 8 µg/mL | 0.25 µg/mL | 8 µg/mL | 0.5 µg/mL |
| CN(C)c1cc(NC(=O)CN)c(O)c2c1CC1CC3[C@H](N(C)C)C(=O)C(C(N)=O)=C(O)[C@@]3(O)C(=O)C1=C2O.O=C(O)C(F)(F)F (some centres not stated) | 0.5 µg/mL | 2 µg/mL | 32 µg/mL | 32 µg/mL | 2 µg/mL | > 32 µg/mL | 1 µg/mL | 2 µg/mL | 0.25 µg/mL | 1 µg/mL | 2 µg/mL |
| CN(C)[C@@H]1C(=O)C(C(N)=O)=C(O)[C@@]2(O)C(=O)C3=C(O)c4c(ccc(N)c4O)CC3CC12.O=S(=O)(O)O (some centres not stated) | < 0.015 µg/mL | > 32 µg/mL | 32 µg/mL | > 32 µg/mL | 8 µg/mL | 4 µg/mL | 0.03 µg/mL | 1 µg/mL | 0.5 µg/mL | 16 µg/mL | – |
| CCN(CC)c1cc(N)c(O)c2c1CC1CC3[C@H](N(C)C)C(=O)C(C(N)=O)=C(O)[C@@]3(O)C(=O)C1=C2O.Cl (some centres not stated) | 0.03 µg/mL | 2 µg/mL | 2 µg/mL | 4 µg/mL | 2 µg/mL | 0.06 µg/mL | 0.03 µg/mL | 1 µg/mL | 0.12 µg/mL | 32 µg/mL | – |
| CN(C)[C@@H]1C(=O)C(C(N)=O)=C(O)[C@@]2(O)C(=O)C3=C(O)c4c(ccc(NC=O)c4O)CC3CC12.O=S(=O)(O)O (some centres not stated) | < 0.015 µg/mL | 32 µg/mL | > 32 µg/mL | > 32 µg/mL | 1 µg/mL | > 32 µg/mL | 0.03 µg/mL | 0.25 µg/mL | 0.06 µg/mL | 1 µg/mL | – |
| CN(C)CC(=O)Nc1cc(N(C)C)c2c(c1O)C(=O)C1=C(O)[C@]3(O)C(O)=C(C(N)=O)C(=O)[C@@H](N(C)C)C3CC1C2.Cl (some centres not stated) | 0.06 µg/mL | 0.25 µg/mL | 2 µg/mL | 1 µg/mL | 0.25 µg/mL | 2 µg/mL | 0.12 µg/mL | 0.25 µg/mL | 0.06 µg/mL | 0.25 µg/mL | 0.12 µg/mL |
| CN(C)[C@@H]1C(=O)C(C(N)=O)=C(O)[C@@]2(O)C(=O)C3=C(O)c4c(O)c(N)cc(I)c4CC3CC12.O=S(=O)(O)O (some centres not stated) | 0.03 µg/mL | > 32 µg/mL | > 32 µg/mL | > 32 µg/mL | 0.5 µg/mL | 0.5 µg/mL | < 0.015 µg/mL | 4 µg/mL | 0.12 µg/mL | > 32 µg/mL | – |
| CN(C)c1cc(N)c(O)c2c1CC1CC3[C@H](N(C)C)C(=O)C(C(N)=O)=C(O)[C@@]3(O)C(=O)C1=C2O.Cl (some centres not stated) | 0.06 µg/mL | 32 µg/mL | 4 µg/mL | 16 µg/mL | 0.5 µg/mL | 0.25 µg/mL | 0.06 µg/mL | 0.5 µg/mL | 0.25 µg/mL | 8 µg/mL | 8 µg/mL |
| CCN(CC)c1cc(NC=O)c(O)c2c1CC1CC3[C@H](N(C)C)C(=O)C(C(N)=O)=C(O)[C@@]3(O)C(=O)C1=C2O (some centres not stated) | 0.03 µg/mL (≈ 0.0568 µM) | 16 µg/mL (≈ 30.3 µM) | 32 µg/mL (≈ 60.5 µM) | 32 µg/mL (≈ 60.5 µM) | 0.5 µg/mL (≈ 0.946 µM) | 0.25 µg/mL (≈ 0.473 µM) | 0.03 µg/mL (≈ 0.0568 µM) | 0.5 µg/mL (≈ 0.946 µM) | 0.06 µg/mL (≈ 0.114 µM) | 8 µg/mL (≈ 15.1 µM) | – |
| CN(C)c1ccc(O)c2c1C[C@H]1C[C@H]3[C@H](N(C)C)C(O)=C(C(N)=O)C(=O)[C@@]3(O)C(O)=C1C2=O [MINOCYCLINE] | 0.12 µg/mL (≈ 0.262 µM) | 16 µg/mL (≈ 35 µM) | 4 µg/mL (≈ 8.74 µM) | 4 µg/mL (≈ 8.74 µM) | 4 µg/mL (≈ 8.74 µM) | 0.25 µg/mL (≈ 0.546 µM) | 0.12 µg/mL (≈ 0.262 µM) | 1 µg/mL (≈ 2.19 µM) | – | > 32 µg/mL | 8 µg/mL (≈ 17.5 µM) |
| CN(C)[C@@H]1C(O)=C(C(N)=O)C(=O)[C@@]2(O)C(O)=C3C(=O)c4c(O)cccc4[C@@](C)(O)[C@H]3C[C@@H]12 [TETRACYCLINE] | 0.25 µg/mL (≈ 0.563 µM) | > 32 µg/mL | 32 µg/mL (≈ 72 µM) | > 32 µg/mL | > 32 µg/mL | > 32 µg/mL | 0.25 µg/mL (≈ 0.563 µM) | 1 µg/mL (≈ 2.25 µM) | – | > 32 µg/mL | 32 µg/mL (≈ 72 µM) |

Second part, the compound after the results:

| MIC (Staphylococcus aureus [1]) | MIC (Escherichia coli [2]) | MIC (Escherichia coli [3]) | MIC (Escherichia coli [4]) | MIC (Staphylococcus aureus [5]) | MIC (Staphylococcus aureus [6]) | MIC (Staphylococcus aureus [7]) | MIC (Escherichia coli [8]) | MIC (Enterococcus faecalis) | MIC (Escherichia coli [9]) | MIC (Escherichia coli [10]) | SMILES |
| --- | --- | --- | --- | --- | --- | --- | --- | --- | --- | --- | --- |
| 0.12 µg/mL (≈ 0.221 µM) | 32 µg/mL (≈ 59 µM) | > 32 µg/mL | > 32 µg/mL | 2 µg/mL (≈ 3.69 µM) | 2 µg/mL (≈ 3.69 µM) | 0.12 µg/mL (≈ 0.221 µM) | 32 µg/mL (≈ 59 µM) | 0.25 µg/mL (≈ 0.461 µM) | 32 µg/mL (≈ 59 µM) | – | CCN(CC)c1cc(NC(C)=O)c(O)c2c1CC1CC3[C@H](N(C)C)C(=O)C(C(N)=O)=C(O)[C@@]3(O)C(=O)C1=C2O (some centres not stated) |
| 0.25 µg/mL (≈ 0.486 µM) | > 32 µg/mL | > 32 µg/mL | > 32 µg/mL | 1 µg/mL (≈ 1.94 µM) | 8 µg/mL (≈ 15.5 µM) | 0.25 µg/mL (≈ 0.486 µM) | 8 µg/mL (≈ 15.5 µM) | 0.25 µg/mL (≈ 0.486 µM) | 4 µg/mL (≈ 7.77 µM) | – | CC(=O)Nc1cc(N(C)C)c2c(c1O)C(O)=C1C(=O)[C@]3(O)C(O)=C(C(N)=O)C(=O)[C@@H](N(C)C)C3CC1C2 (some centres not stated) |
| 0.12 µg/mL | > 128 µg/mL | > 128 µg/mL | > 128 µg/mL | 1 µg/mL | 16 µg/mL | 0.12 µg/mL | 16 µg/mL | 0.25 µg/mL | > 128 µg/mL | – | CC(=O)Nc1cc(I)c2c(c1O)C(O)=C1C(=O)[C@]3(O)C(O)=C(C(N)=O)C(=O)[C@@H](N(C)C)C3CC1C2.O=S(=O)(O)O (some centres not stated) |
| 0.12 µg/mL | 1 µg/mL | 8 µg/mL | 4 µg/mL | 0.5 µg/mL | 4 µg/mL | 0.25 µg/mL | 2 µg/mL | 0.06 µg/mL | 1 µg/mL | 0.5 µg/mL | CN(C)CC(=O)Nc1cc(I)c2c(c1O)C(=O)C1=C(O)[C@]3(O)C(O)=C(C(N)=O)C(=O)[C@@H](N(C)C)C3CC1C2.Cl (some centres not stated) |
| 0.5 µg/mL | 1 µg/mL | 4 µg/mL | 4 µg/mL | 0.5 µg/mL | 1 µg/mL | 0.5 µg/mL | 1 µg/mL | 0.25 µg/mL | 1 µg/mL | 0.5 µg/mL | CCN(CC)c1cc(NC(=O)CN(C)C)c(O)c2c1CC1CC3[C@H](N(C)C)C(=O)C(C(N)=O)=C(O)[C@@]3(O)C(=O)C1=C2O.Cl (some centres not stated) |
| 0.03 µg/mL (≈ 0.0599 µM) | > 32 µg/mL | 16 µg/mL (≈ 32 µM) | > 32 µg/mL | 0.06 µg/mL (≈ 0.12 µM) | 4 µg/mL (≈ 7.99 µM) | 0.03 µg/mL (≈ 0.0599 µM) | 0.25 µg/mL (≈ 0.499 µM) | 0.03 µg/mL (≈ 0.0599 µM) | 1 µg/mL (≈ 2 µM) | 8 µg/mL (≈ 16 µM) | CN(C)c1cc(NC=O)c(O)c2c1CC1CC3[C@H](N(C)C)C(=O)C(C(N)=O)=C(O)[C@@]3(O)C(=O)C1=C2O (some centres not stated) |
| 0.03 µg/mL | > 32 µg/mL | > 32 µg/mL | > 32 µg/mL | 4 µg/mL | 16 µg/mL | 0.03 µg/mL | 0.5 µg/mL | 0.25 µg/mL | 32 µg/mL | – | CN(C)[C@@H]1C(=O)C(C(N)=O)=C(O)[C@@]2(O)C(=O)C3=C(O)c4c(O)c(NC=O)cc(I)c4CC3CC12.O=S(=O)(O)O (some centres not stated) |
